Drawing on ChEMBL document CHEMBL1143724, “4-Amino-5-vinyl-3(2H)-pyridazinones and analogues as potent antinociceptive agents: Synthesis, SARs, and preliminary studies on the mechanism of action” (Bioorg Med Chem, 2007), this text covers ED50 and Ki for two compounds.

One assay concerns Mus musculus. Put plainly: Antinociceptive effect in sc dosed CD1 mouse. In kind it is functional. In a few lines:
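Acetic acid abdominal constriction test, with compounds given sc 30 min before acetic acid. Writhes counted over 10 min. A response was scored as protected if below 3 SD of the control mean. Six to 8 mice per dose, at least 18 per experiment.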

Another assay has as its target Mu-type opioid receptor (Homo sapiens, UniProt P35372). Put plainly: Binding affinity to mu opioid receptor.
Assay [1] deals with Kappa-type opioid receptor (Homo sapiens, UniProt P41145). Put plainly: Binding affinity to kappa opioid receptor.
Kappa-type opioid receptor, sequence (P41145 whole entry): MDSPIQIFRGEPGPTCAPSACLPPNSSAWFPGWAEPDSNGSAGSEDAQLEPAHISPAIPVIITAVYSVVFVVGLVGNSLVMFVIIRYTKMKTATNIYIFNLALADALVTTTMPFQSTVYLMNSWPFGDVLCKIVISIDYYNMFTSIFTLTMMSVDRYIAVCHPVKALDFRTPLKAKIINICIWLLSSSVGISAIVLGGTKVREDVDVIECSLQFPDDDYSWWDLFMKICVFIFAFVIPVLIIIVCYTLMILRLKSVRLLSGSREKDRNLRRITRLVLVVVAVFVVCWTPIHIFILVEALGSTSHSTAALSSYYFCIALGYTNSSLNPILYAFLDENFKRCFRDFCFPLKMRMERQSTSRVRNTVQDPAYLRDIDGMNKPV
In assay [2] the target is Delta-type opioid receptor (Homo sapiens, UniProt P41143). Put plainly: Binding affinity to delta opioid receptor.
Delta-type opioid receptor, sequence (P41143 whole entry): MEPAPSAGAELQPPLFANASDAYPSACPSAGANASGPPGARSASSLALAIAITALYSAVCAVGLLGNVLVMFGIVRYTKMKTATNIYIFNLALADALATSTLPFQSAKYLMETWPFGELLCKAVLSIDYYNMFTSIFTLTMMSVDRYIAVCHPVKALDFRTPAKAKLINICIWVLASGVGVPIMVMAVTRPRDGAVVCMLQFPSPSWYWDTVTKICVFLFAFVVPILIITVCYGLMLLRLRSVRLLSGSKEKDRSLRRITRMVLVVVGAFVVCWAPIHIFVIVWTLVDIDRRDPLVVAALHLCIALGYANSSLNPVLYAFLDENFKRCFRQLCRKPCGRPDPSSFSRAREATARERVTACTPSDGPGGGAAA

In general, ED50 refers to the dose at which the effect has come halfway, by size or by number of responders. By Ki is commonly meant a dissociation constant, usually derived from enzyme kinetics or from competition with a known ligand. A lower Ki goes with tighter binding.

Where only a bound is given, the exact number is not on record here.

Mu-type opioid receptor, sequence (P35372 whole entry): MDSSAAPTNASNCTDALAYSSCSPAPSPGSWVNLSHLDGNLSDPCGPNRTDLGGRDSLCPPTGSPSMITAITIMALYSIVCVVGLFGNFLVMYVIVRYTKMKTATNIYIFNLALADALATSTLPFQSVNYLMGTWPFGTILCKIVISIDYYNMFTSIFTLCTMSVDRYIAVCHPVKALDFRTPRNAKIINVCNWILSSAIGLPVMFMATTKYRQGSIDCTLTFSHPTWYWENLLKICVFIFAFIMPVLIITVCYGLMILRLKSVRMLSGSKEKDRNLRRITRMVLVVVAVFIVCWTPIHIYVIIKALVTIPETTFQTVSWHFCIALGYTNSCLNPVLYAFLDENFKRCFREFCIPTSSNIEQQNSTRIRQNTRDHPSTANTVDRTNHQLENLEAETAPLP

As for `C=Cc1c(-c2ccccc2)nn(C)c(=O)c1NCCc1ccccc1`, in the assay on Mus musculus, the median effective dose (ED50) is 89.4 mg/kg.

As to `C=Cc1c(-c2ccccc2)nn(CCCC)c(=O)c1N`, the Ki (at Mu-type opioid receptor; in assay [1]; in assay [2]) was > 10 µM each time.
